Data on one compound can be found in paper PMC2857138 (The Journal of Biological Chemistry, 2010).

Holding throughout (format): biochemical
Assay [1] deals with IP3R2 (Mus musculus, UniProt Q9Z329). The assay can be described thus: Ca2+ release from stores of permeabilized DT40 cells. The method, boiled down: (§1)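 DT40 cells lacking all endogenous IP3R genes were stably transfected with the IP3R construct and selected with G418 (2 mg/ml). Intracellular stores were loaded with Mag-fluo-4, and cells were permeabilized with saponin (10 μg/ml) at 20 °C in cytosol-like medium (free Ca²⁺ 220 nM, pH 7.0). After MgATP (1.5 mM) loading reached steady state, IP3 was added with thapsigargin (1 μM). Release was expressed as a fraction of ionomycin (1 μM) release.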

Assay [2] addresses IP3R2 (Mus musculus, UniProt Q9Z329, G1969A/G1971A/G1974A). Put plainly: Ca2+ release from stores of permeabilized DT40-ΔATPB cells. An outline of the steps: as §1
The target in another assay is IP3R3 (Rattus norvegicus, UniProt Q63269). The assay can be described thus: Ca2+ release from stores of permeabilized DT40 cells.

IP3R2 (Mus musculus, UniProt Q9Z329, G1969A/G1971A/G1974A), sequence (Q9Z329 whole entry G1969A/G1971A/G1974A): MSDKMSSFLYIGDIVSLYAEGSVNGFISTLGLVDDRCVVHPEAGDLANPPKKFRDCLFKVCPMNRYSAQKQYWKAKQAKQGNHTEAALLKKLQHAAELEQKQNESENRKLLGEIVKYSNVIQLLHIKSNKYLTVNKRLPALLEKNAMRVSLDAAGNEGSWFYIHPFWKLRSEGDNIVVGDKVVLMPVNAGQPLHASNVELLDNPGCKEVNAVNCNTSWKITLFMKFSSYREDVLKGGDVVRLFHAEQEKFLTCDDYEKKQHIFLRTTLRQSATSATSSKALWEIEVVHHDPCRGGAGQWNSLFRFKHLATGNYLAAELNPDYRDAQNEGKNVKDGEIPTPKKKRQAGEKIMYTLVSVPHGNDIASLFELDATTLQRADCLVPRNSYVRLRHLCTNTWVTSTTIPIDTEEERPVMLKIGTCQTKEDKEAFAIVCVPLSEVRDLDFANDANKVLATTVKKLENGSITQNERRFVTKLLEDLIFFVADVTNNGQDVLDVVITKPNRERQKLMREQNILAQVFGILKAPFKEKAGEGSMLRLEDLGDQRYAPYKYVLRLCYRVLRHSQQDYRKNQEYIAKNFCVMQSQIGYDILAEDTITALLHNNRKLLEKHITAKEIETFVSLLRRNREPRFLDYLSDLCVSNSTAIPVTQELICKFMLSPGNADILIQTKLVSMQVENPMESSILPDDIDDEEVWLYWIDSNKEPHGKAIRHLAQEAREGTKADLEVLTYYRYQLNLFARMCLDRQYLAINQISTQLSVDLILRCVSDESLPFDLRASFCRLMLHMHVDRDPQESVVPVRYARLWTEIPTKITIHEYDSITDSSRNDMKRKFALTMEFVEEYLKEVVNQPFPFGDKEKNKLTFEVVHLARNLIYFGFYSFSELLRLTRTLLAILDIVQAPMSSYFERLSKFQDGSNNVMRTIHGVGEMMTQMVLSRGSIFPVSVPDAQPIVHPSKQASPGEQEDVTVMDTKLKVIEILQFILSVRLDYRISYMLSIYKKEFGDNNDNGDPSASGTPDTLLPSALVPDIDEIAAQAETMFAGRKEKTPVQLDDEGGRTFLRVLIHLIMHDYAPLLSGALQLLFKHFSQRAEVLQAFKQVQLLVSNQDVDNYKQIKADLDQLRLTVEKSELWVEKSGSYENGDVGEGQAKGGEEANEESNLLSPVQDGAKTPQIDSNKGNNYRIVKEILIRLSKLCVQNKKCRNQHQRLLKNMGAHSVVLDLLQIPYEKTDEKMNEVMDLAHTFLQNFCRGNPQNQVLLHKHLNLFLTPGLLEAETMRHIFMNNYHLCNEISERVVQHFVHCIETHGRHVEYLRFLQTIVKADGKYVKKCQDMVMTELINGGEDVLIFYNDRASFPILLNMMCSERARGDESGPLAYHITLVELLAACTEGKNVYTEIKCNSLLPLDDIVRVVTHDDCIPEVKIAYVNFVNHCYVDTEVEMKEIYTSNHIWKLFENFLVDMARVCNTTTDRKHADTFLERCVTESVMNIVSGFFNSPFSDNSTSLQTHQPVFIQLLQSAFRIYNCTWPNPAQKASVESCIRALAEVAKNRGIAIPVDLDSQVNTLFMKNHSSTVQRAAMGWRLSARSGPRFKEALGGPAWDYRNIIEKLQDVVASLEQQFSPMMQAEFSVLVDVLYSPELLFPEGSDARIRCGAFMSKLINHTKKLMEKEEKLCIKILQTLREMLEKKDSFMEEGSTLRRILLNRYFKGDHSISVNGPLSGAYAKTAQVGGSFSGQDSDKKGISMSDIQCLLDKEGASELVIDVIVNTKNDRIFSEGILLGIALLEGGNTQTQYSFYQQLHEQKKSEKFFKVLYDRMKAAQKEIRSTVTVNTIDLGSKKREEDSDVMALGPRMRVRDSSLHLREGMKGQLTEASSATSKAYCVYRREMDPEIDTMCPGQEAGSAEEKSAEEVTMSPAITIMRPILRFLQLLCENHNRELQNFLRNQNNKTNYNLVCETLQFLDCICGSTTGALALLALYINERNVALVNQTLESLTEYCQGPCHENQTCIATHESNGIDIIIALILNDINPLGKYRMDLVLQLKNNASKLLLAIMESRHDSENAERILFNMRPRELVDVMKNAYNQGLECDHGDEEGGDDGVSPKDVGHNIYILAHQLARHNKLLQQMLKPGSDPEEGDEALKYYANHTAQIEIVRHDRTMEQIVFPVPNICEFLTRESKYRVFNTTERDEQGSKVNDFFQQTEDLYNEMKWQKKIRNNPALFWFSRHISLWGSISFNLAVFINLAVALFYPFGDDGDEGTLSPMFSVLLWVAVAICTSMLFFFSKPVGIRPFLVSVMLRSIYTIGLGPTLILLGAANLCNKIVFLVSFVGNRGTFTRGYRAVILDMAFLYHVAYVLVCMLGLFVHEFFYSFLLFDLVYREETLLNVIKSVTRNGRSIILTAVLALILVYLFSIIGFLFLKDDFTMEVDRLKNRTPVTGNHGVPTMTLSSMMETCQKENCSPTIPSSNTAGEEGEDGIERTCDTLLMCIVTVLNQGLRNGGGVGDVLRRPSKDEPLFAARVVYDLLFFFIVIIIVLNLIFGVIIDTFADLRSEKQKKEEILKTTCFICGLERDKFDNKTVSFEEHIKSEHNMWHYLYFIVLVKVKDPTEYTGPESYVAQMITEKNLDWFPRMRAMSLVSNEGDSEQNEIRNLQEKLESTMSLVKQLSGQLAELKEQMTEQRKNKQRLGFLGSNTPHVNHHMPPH

Regarding `O=P(O)(O)O[C@@H]1[C@H](O)[C@H](O)[C@@H](OP(=O)(O)O)[C@H](OP(=O)(O)O)[C@H]1O` [IP3], the EC50 (in general, the concentration at which the effect is half-maximal) on IP3R2 [1] is 74 ± 10 nM; on IP3R2 [2], 246 ± 17 nM; at IP3R3 it was 255 ± 9 nM.
